Compound activity (PubChem)
Hsp70 activator: transcriptional activators of Hsp70. 0.04% of 200,000 active. HeLa Hsp70 promoter luciferase reporter, luminescence; scaled: vehicle 0, proteasome-inhibitor control 100%. activation, % at 10 µM. AID 1203;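 active means activation above the mean across all tested compounds plus 3 SD, cutoff set per campaign, cut at about 5.5% in these data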;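 further: 100% = MG132 at 30 µM as the positive control and 0% = DMSO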
T cruzi inh: T. cruzi replication inhibition. T. cruzi beta-gal in NIH3T3, luminescence, 90 h. inhibition, % (no concentration beside the values). 1.4% of 300,000 active. AID 1885;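 active means mean inhibition across valid replicates above about 55%, limit read from the data; inconclusive means mean below that limit but half or more replicates reach it; inactive means mean below it, under half of replicates reach it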;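 further: signal also drops with host cell toxicity which is not excluded here; 0% = plate median of DMSO wells and 100% = zero luminescence signal; higher percent means less beta-gal luminescence so fewer parasites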
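compound dosing = single 50 nL compound addition per well in DMSO | material = NIH/3T3 host cells with β-galactosidase reporter T. cruzi | input = 5,000 host fibroblasts per well | timing = ≥90 h infection period, 3 h prior cell attachment | read-out basis = percent inhibition of parasite-derived β-gal signal | detection = GalScreen β-gal luminescence, detergent lysis, 60 min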
HSF1 inhib: HSF1 inhibition | NIH3T3-HGL HSE-luciferase, MG132-induced, luminescence 8 h; hits give low values | activity change, negative = inhibition, % at 7.5 µM (by protocol) | 0.77% of 300,000 active | AID 2098;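 active means more than half of replicate wells show activity change below -50%, luminescence cut by over half; inconclusive means some wells, but at most half, below -50%; inactive means no replicate well below -50%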;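 further: luciferase reports HSF-1 transcriptional activity via heat shock element; 0% = median of DMSO wells and -100% = zero luminescence signal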
L major viab: inhibitors of Leishmania major promastigote growth; Leishmania major promastigotes, resazurin fluorescence viability; inhibition, % at 10 µM; 9% of 200,000 active; AID 1063; in the data active means inhibition above about 50%;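 further: promastigotes grown with compound for 44 hours at 28 °C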
HSF1 activator: increases HSF-1 driven luciferase reporter signal | NIH3T3-HGL HSF-1 luciferase reporter, MG132, 8 h; 100% = twice DMSO control signal | 1.7% of 300,000 active | AID 504408 | activation, % at 9 µM;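 active means mean replicate activation of at least 50% with a set share of replicates each reaching 50%; inconclusive means only one of those two conditions met; inactive means mean below 50% and too few replicates reaching it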;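 further: 0% = median of the neutral control wells and 100% = twice that signal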
* marks the source's active call; other numbers are inactive results; ? = inconclusive; nt = not tested or not shown. Shown is part of a subset that was picked to be rich in hits.

SMILES	Hsp70 activator	T cruzi inh	HSF1 inhib	L major viab	HSF1 activator
CCC(C)NCCOCCOc1ccc(C)cc1Br (stereo not given)	0	44	9	90*	31
CCOc1cccc(/C=C/c2ccc3cccc(O)c3n2)c1OC	nt	84*	122	nt	143*
O=C(c1cscn1)N1CCCC(N2CCN(c3ccc(F)cc3)CC2)C1 (stereo not given)	nt	-19	-4	nt	-16
CN1CCN(C(=O)/C(=C\c2cccc([N+](=O)[O-])c2)NC(=O)c2cccs2)CC1	0	4	-4	-5	-5
CCCCOc1ccccc1C1C(C(=O)OC)=C(C)N(C)C(C)=C1C(=O)OC	0	13	1	88*	18
CC1=C(C(=O)N2CCOCC2)C(c2c(C)cc(C)cc2C)NC(=S)N1 (stereo not given)	0	11	64	-2	95*
Cc1ccc(S(=O)(=O)N(CC(=O)NCCSCc2ccco2)c2ccc(F)cc2)cc1	0	-8	5	31	16
Cc1nc(N2CCN(S(=O)(=O)c3ccc(F)cc3)CC2)c2c(-c3cccs3)csc2n1	0	32	23	49	26
O=C(CSc1nc(=O)n(CCCN2CCOCC2)c2c1CCC2)Nc1ccc([N+](=O)[O-])cc1	nt	-4	15	nt	25
COc1ccc(CNC(=O)CN(C2CCCCC2)S(C)(=O)=O)cc1	0	-16	-6	49	-3
O=C(Nc1ccn(-c2ccccc2)n1)c1ccc(S(=O)(=O)N2CCCCCC2)cc1	-1	42	4	66*	-20
CCOC(=O)C1(CC2CC2)CCN(Cc2ccc(C(=O)OC)cc2)CC1	0	9	1	92*	-8
COC(=O)C1C(=O)C2=C(CC1C)Nc1ccccc1NC2c1ccc(C)s1 (stereo not given)	0	11	-3	22	-7
Cc1nc2cc(-c3ccccc3)nn2c(C)c1CCC(=O)NC(C)c1ccc2c(c1)OCCO2 (stereo not given)	0	34	-47	95*	-57
CCn1c(=O)c([N+](=O)[O-])c(NCC(O)c2ccccc2)c2ccccc21 (stereo not given)	0	41	10	100*	43
CSc1ccc(CN2CCC(Cc3ccccc3)CC2)cc1	nt	34	-9	nt	-17
O=C(c1ccco1)N(CC1CCCO1)c1nc(-c2ccccc2)cs1 (stereo not given)	0	14	3	12	17
N#Cc1c(Cl)cccc1-n1ccnc1	0	-14	-3	-3	-6
Cc1ccc(C(=O)N/C(=C/c2ccc(-c3cccc([N+](=O)[O-])c3)o2)C(=O)NC(C)C)cc1	0	20	-2	2	11
COc1cc(C(=O)NCc2nnc(SCC(=O)Nc3cc(C)cc(C)c3)o2)cc(OC)c1OC	0	-10	-56*	-5	-67
C1=C(c2ccccc2)CCN(c2ncnc3nc[nH]c23)C1	0	0	-75*	0	-79
COc1ccccc1C(=O)NCC(=O)N/N=C/c1ccc2c(c1)OCO2	nt	-9	-73*	nt	-78
O=C(Nc1ccc2oc(-c3cccc4ccccc34)nc2c1)c1ncn[nH]1	0	39	5	-1	40
COc1ccc(Cl)cc1CN1CCOCC1	nt	-7	-6	nt	-13
COc1cc(/C=C(/C#N)C(=O)Nc2ccc(C)cc2)ccc1Oc1nc(Cl)ncc1F	0	-16	-7	0	-9
SMILES	Hsp70 activator	T cruzi inh	HSF1 inhib	L major viab	HSF1 activator
CC1CCCCN1C(=O)c1c([N+](=O)[O-])cnn1C (stereo not given)	nt	-9	-1	nt	10
CN1CCC(OC(=O)c2cccc(Cl)c2)CC1	0	60*	-6	11	-14
CSc1cccc(NC(=S)N2CCC(N(C)C3CCCCCC3)CC2)c1	0	33	-1	88*	-4
Cc1onc(C(=O)Nc2c(C)n(C)n(-c3ccccc3)c2=O)c1[N+](=O)[O-]	nt	1	-5	nt	-9
COc1ccc(/C=N/NC(=O)c2sccc2C)c2ccccc12	nt	4	26	nt	30
Cc1cc(C)c(C#N)c(Oc2ccc(O)cc2)n1	0	-8	-13	27	1
O=S(=O)(Cc1ccccc1)NCC1CCCN(Cc2ccc3nonc3c2)C1 (stereo not given)	0	46	0	93*	25
O=S(=O)(Cc1ccccc1)N1CCN(Cc2ccc3c(c2)OCO3)CC1	0	-3	0	92*	3
CCc1cc2c(=O)[nH]c(N3CCCC3)nc2s1	0	-12	13	-6	2
COc1ccc(NC(=O)c2cccc3cccnc23)cc1S(N)(=O)=O	nt	5	-3	nt	-6
O=C(Nc1ccccc1)C1CCCCN1S(=O)(=O)c1ccccc1 (stereo not given)	0	-6	1	7	-14
